This note sets out measurements from ChEMBL document CHEMBL1800004, “Discovery of 4-anilinofuro[2,3-b]quinoline derivatives as selective and orally active compounds against non-small-cell lung cancers” (J Med Chem, 2011).

What all share (format): functional
Assay [1] concerns SF-268. Briefly: Anticancer activity against human SF268 cells assessed as cell growth at 20 ug/mL after 48 hrs by SRB assay relative to control. To be noted: SF-268, 48 h, read-out: Activity. The essentials: (§1)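 Cells were inoculated and preincubated in microtiter plates. Compounds were dissolved in DMSO, diluted in culture medium, and tested at 20.0 and 4.0 μg/mL for 48 h. The end-point used sulforhodamine B protein staining, and growth was expressed as percent of untreated control cells.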
A general note: The SRB assay estimates cell density from bound dye.

The subject of assay [2] is NCI-H460. Briefly: Anticancer activity against human NCI-H460 cells assessed as cell growth at 4 ug/mL after 48 hrs by SRB assay relative to control. To be noted: NCI-H460, 48 h, read-out: Activity. The essentials: as §1
The subject of assay [3] is NCI-H460. Briefly: Anticancer activity against human NCI-H460 cells assessed as cell growth at 20 ug/mL after 48 hrs by SRB assay relative to control. To be noted: NCI-H460, 48 h, read-out: Activity. The essentials:
as §1

The subject of assay [4] is MCF7. Briefly: Anticancer activity against human MCF7 cells assessed as cell growth at 4 ug/mL after 48 hrs by SRB assay relative to control. To be noted: MCF7, 48 h, read-out: Activity. The essentials: as §1
Assay [5] deals with MCF7. Briefly: Anticancer activity against human MCF7 cells assessed as cell growth at 20 ug/mL after 48 hrs by SRB assay relative to control. To be noted: MCF7, 48 h, read-out: Activity. The essentials:
as §1

Assay [6] relates to SF-268. Briefly: Anticancer activity against human SF268 cells assessed as cell growth at 4 ug/mL after 48 hrs by SRB assay relative to control. The note with it: SF-268, 48 h, read-out: Activity. The essentials:
as §1

Take `C/C(=N\OCCN1CCCC1)c1ccc(Nc2c3ccccc3nc3occc23)cc1`: the figures for the growth at 20 µg/mL in assay [1], in assay [3] and in assay [5] were -3%, 1% and 6%, respectively. In addition, the growth at 4 µg/mL in assay [2] turned out to be 54%; in assay [4] it was 64%; in assay [6], 66%.

On to `COc1ccc2c(Nc3ccc(/C(C)=N/OCCCN)cc3)c3c(Cl)coc3nc2c1`, for which the growth at 20 µg/mL in assay [1] is 48%; in assay [3], 8%; in assay [5], 3%. Moreover, the figures for the growth at 4 µg/mL in assay [2], in assay [4] and in assay [6] were 91%, 101% and 109%, respectively.

Consider `COc1ccc2c(Nc3ccc(/C(C)=N/OCCN4CCCCC4)cc3)c3c(Cl)coc3nc2c1`, for which the growth at 20 µg/mL was 48% in assay [1], 3% in assay [3] and -1% in assay [5]. The growth at 4 µg/mL in assay [2] was found to be 67%; in assay [4], 56%; in assay [6], 112%.

Take `COc1ccc2c(Nc3ccc(C(=O)NCCN(C)C)cc3)c3c(Cl)coc3nc2c1`: the growth at 20 µg/mL was 68% in assay [1], 60% in assay [3] and 44% in assay [5]. Further, the growth at 4 µg/mL in assay [2] turned out to be 112%; in assay [4], 97%; in assay [6], 119%.

Take `C/C(=N\OCCN1CCCC1)c1ccc(Nc2c3ccccc3nc3occ(Cl)c23)cc1`: the growth at 20 µg/mL was -3% in assay [1], -1% in assay [3] and -2% in assay [5]. Further, the figures for the growth at 4 µg/mL in assay [2], in assay [4] and in assay [6] were 69%, 86% and 86%, respectively.

In the case of `COc1ccc2c(Nc3ccc(C(=O)NCCCN(C)C)cc3)c3c(Cl)coc3nc2c1`, the growth at 20 µg/mL turned out to be 71% in assay [1], 36% in assay [3] and 72% in assay [5]. Further, the growth at 4 µg/mL amounted to 92% in assay [2], 91% in assay [4] and 94% in assay [6].

On to `COc1ccc2c(Nc3ccc(/C(C)=N/OCCN4CCCC4)cc3)c3ccoc3nc2c1`, for which the growth at 20 µg/mL in assay [1] stood at 6%; in assay [3] it was 5%; in assay [5], 3%. Also, the values for the growth at 4 µg/mL in assay [2], in assay [4] and in assay [6] were 69%, 63% and 104%, respectively.

Turning to `COc1ccc2c(Nc3ccc(/C(C)=N/OCCCN(C)C)cc3)c3c(Cl)coc3nc2c1`, the growth at 20 µg/mL in assay [1] came out at 1%; in assay [3], 4%; in assay [5] it was 1%. Also, the growth at 4 µg/mL in assay [2] came to 66%; in assay [4] it was 66%; in assay [6], 103%.

For the compound `COc1ccc2c(Nc3ccc(/C(C)=N/OCCN4CCOCC4)cc3)c3ccoc3nc2c1`, the growth at 20 µg/mL in assay [1] was determined as 92%; in assay [3], 44%; in assay [5] it was 25%. Also, the growth at 4 µg/mL is 96% in assay [2], 76% in assay [4] and 110% in assay [6].

For the compound `C/C(=N\OCCN1CCCCC1)c1ccc(Nc2c3ccccc3nc3occ(Cl)c23)cc1`, the growth at 20 µg/mL amounted to 31% in assay [1], 3% in assay [3] and 26% in assay [5]. The growth at 4 µg/mL in assay [2] was 101%; in assay [4], 121%; in assay [6], 120%.

Take `CNC(=O)c1ccc(Nc2c3ccc(OC)cc3nc3occ(Cl)c23)cc1`: the growth at 20 µg/mL is 35% in assay [1], 27% in assay [3] and 47% in assay [5]. In addition, the results for the growth at 4 µg/mL in assay [2], in assay [4] and in assay [6] were 58%, 72% and 52%, respectively.

On to `C/C(=N\OCCN(C)C)c1ccc(Nc2c3ccccc3nc3occc23)cc1`, for which the growth at 20 µg/mL in assay [1] was -5%; in assay [3] it was 0%; in assay [5] it was 0%. Also, the growth at 4 µg/mL was determined as 94% in assay [2], 59% in assay [4] and 81% in assay [6].

For `C/C(=N\OCCN1CCOCC1)c1ccc(Nc2c3ccccc3nc3occc23)cc1`, the growth at 20 µg/mL in assay [1] was found to be 32%; in assay [3] it was 23%; in assay [5], 56%. The results for the growth at 4 µg/mL in assay [2], in assay [4] and in assay [6] were 108%, 120% and 121%, respectively.

For `COc1ccc2c(Nc3ccc(/C(C)=N/OCCCCN4CCOCC4)cc3)c3c(Cl)coc3nc2c1`, the growth at 20 µg/mL was 99% in assay [1], 20% in assay [3] and 5% in assay [5]. Also, the growth at 4 µg/mL in assay [2] came to 87%; in assay [4] it was 96%; in assay [6] it was 110%.

Turning to `C/C(=N\OCCCCN1CCOCC1)c1ccc(Nc2c3ccccc3nc3occ(Cl)c23)cc1`, the growth at 20 µg/mL in assay [1] is 3%; in assay [3], 3%; in assay [5], -3%. Moreover, the growth at 4 µg/mL was 91% in assay [2], 75% in assay [4] and 115% in assay [6].

As for `COc1ccc2c(Nc3ccc(/C(C)=N/OCCN(C)C)cc3)c3c(Cl)coc3nc2c1`, the growth at 20 µg/mL in assay [1] is -1%; in assay [3], -1%; in assay [5], -2%. The growth at 4 µg/mL in assay [2] worked out at 74%; in assay [4] it was 51%; in assay [6], 102%.

For `COc1ccc2c(Nc3ccc(/C(C)=N/OCCN4CCCCC4)cc3)c3ccoc3nc2c1`, the figures for the growth at 20 µg/mL in assay [1], in assay [3] and in assay [5] were 44%, 9% and 2%, respectively. Also, the growth at 4 µg/mL in assay [2] stood at 84%; in assay [4], 77%; in assay [6], 106%.

For `COc1ccc2c(Nc3ccc(C(N)=O)cc3)c3c(Cl)coc3nc2c1`, the growth at 4 µg/mL in assay [2] is 96%; in assay [4], 90%. In addition, the figures for the growth at 20 µg/mL in assay [3] and in assay [5] were 77% and 66%, respectively.

`NC(=O)c1ccc(Nc2c3ccccc3nc3occ(Cl)c23)cc1`: the growth at 20 µg/mL in assay [1] is 97%; in assay [3], 97%; in assay [5] it was 92%. For the same compound, the growth at 4 µg/mL worked out at 97% in assay [2], 93% in assay [4] and 97% in assay [6].

As for `COc1ccc2c(Nc3ccc(/C(C)=N/OCCN4CCOCC4)cc3)c3c(Cl)coc3nc2c1`, the growth at 20 µg/mL in assay [1] is 108%; in assay [3], 68%; in assay [5], 37%. The results for the growth at 4 µg/mL in assay [2], in assay [4] and in assay [6] were 97%, 85% and 104%, respectively.

On to `C/C(=N\OCCN1CCCCC1)c1ccc(Nc2c3ccccc3nc3occc23)cc1`, for which the growth at 20 µg/mL in assay [1] is -3%; in assay [3], -1%; in assay [5], 3%. For the same compound, the growth at 4 µg/mL in assay [2] was 99%; in assay [4], 114%; in assay [6], 96%.

Take `COc1ccc2c(Nc3ccc(S(N)(=O)=O)cc3)c3c(Cl)coc3nc2c1`: the growth at 4 µg/mL in assay [2] came out at 97%; in assay [4], 90%. Moreover, the growth at 20 µg/mL amounted to 17% in assay [3] and 33% in assay [5].
